Consider 21 compounds from ChEMBL document CHEMBL4665863 (Bioorg Med Chem, 2020).

In brackets after ≈: the same amount, converted by molar mass. Activity calls are given as the source filed them.

Usually MIC stands for the smallest concentration in the dilution series that meets the test's criterion for growth inhibition. A higher MIC goes with a need for much substance.

In one assay the test system is Pseudomonas aeruginosa. Nature of the assay: Antibacterial activity against Pseudomonas aeruginosa ATCC27853 incubated for 24 hrs by CLSI-based broth microdilution method. In kind it is functional. In general terms: Dilution methods test growth across graded concentrations, often in twofold steps.
In another assay the test system is Escherichia coli. The experiment in a line: Antibacterial activity against Escherichia coli ATCC25922 incubated for 24 hrs by CLSI-based broth microdilution method. It is filed as functional. Particulars: ATCC 25922.
In assay [1] the test system is Staphylococcus aureus. The experiment in a line: Antibacterial activity against Staphylococcus aureus clinical isolate incubated for 24 hrs by CLSI-based broth microdilution method. In kind it is functional.
The test system of assay [2] is Staphylococcus aureus. Nature of the assay: Antibacterial activity against penicillin-resistant Staphylococcus aureus incubated for 24 hrs by CLSI-based broth microdilution method. It is filed as functional.
Another assay concerns Bacillus pumilus. Nature of the assay: Antibacterial activity against Bacillus pumilus CMCC63202 incubated for 24 hrs by CLSI-based broth microdilution method. It is filed as functional.
Assay [3] deals with Staphylococcus aureus. Nature of the assay: Antibacterial activity against Staphylococcus aureus ATCC25923 incubated for 24 hrs by CLSI-based broth microdilution method. In kind it is functional.
The test system of assay [4] is Staphylococcus aureus. The experiment in a line: Antibacterial activity against methicillin-resistant Staphylococcus aureus ATCC43300 incubated for 24 hrs by CLSI-based broth microdilution method. In kind it is functional.
Assay [5] concerns Bacillus subtilis. Nature of the assay: Antibacterial activity against Bacillus subtilis ATCC9372 incubated for 24 hrs by CLSI-based broth microdilution method. It is filed as functional.
Assay [6] has as its system Bacillus subtilis. The experiment in a line: Inhibition of ftsZ in Bacillus subtilis assessed as increase in enzyme polymerization kinetics at 5 ug/ml measured for 30 mins by microtiter plate-based light scattering assay. Particulars: dose 5.0 µg/ml. The method, boiled down: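 Purified recombinant B. subtilis FtsZ was used. Polymerization was followed as light scattering in microtiter plates, read as time-dependent absorbance at 340 nm at several compound concentrations. Vehicle, CIP and LIN served as controls.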

The test system of assay [7] is Bacillus subtilis. The experiment in a line: Inhibition of ftsZ in Bacillus subtilis assessed as increase in enzyme polymerization kinetics at 10 ug/ml measured for 30 mins by microtiter plate-based light scattering assay. Particulars: dose 10.0 µg/ml.

For the compound `NC(=O)c1c(F)ccc(OCC2=NOC(c3ccc(Cl)cc3Cl)C2)c1F` (configuration not stated), the MIC with Pseudomonas aeruginosa is more than 64 µg/mL; with Escherichia coli, more than 64 µg/mL; against Staphylococcus aureus [1], 16 µg/mL (≈ 39.9 µM); in the assay on Staphylococcus aureus [2], 32 µg/mL (≈ 79.8 µM); against Bacillus pumilus, 0.5 µg/mL (≈ 1.25 µM); against Staphylococcus aureus [3], 32 µg/mL (≈ 79.8 µM). The MIC with Staphylococcus aureus [4] was 16 µg/mL (≈ 39.9 µM); in the assay on Bacillus subtilis [5], 2 µg/mL (≈ 4.99 µM).

Regarding `CCCCc1ccc(C2=NO[C@@H](COc3ccc(F)c(C(N)=O)c3F)C2)cc1`, in the assay with Bacillus subtilis [6], the “FtsZ polymerization increase (active/inactive call)” value was “Active”. Also, the MIC is more than 64 µg/mL against Pseudomonas aeruginosa; more than 64 µg/mL in the assay with Escherichia coli; 2 µg/mL (≈ 5.15 µM) with Staphylococcus aureus [1]; 1 µg/mL (≈ 2.57 µM) against Staphylococcus aureus [2]; 0.5 µg/mL (≈ 1.29 µM) in the assay on Bacillus pumilus; 4 µg/mL (≈ 10.3 µM) in the assay with Staphylococcus aureus [3]. Moreover, the MIC in the assay on Staphylococcus aureus [4] was determined as 2 µg/mL (≈ 5.15 µM); against Bacillus subtilis [5], 0.25 µg/mL (≈ 0.644 µM).

As to `CCCCc1ccc(-c2cc(COc3ccc(F)c(C(N)=O)c3F)on2)cc1`, the “FtsZ polymerization increase (active/inactive call)” value with Bacillus subtilis [6] was “Active”.

Regarding `O=C(O)c1cn(C2CC2)c2cc(N3CCNCC3)c(F)cc2c1=O`, in the assay with Bacillus subtilis [7], the inhibition entry was “inactive”.

On to `CC(C)(C)c1ccc(C2=NOC(COc3ccc(F)c(C(N)=O)c3F)C2)cc1` (configuration not stated), for which the MIC is more than 64 µg/mL against Pseudomonas aeruginosa; more than 64 µg/mL in the assay with Escherichia coli; 4 µg/mL (≈ 10.3 µM) against Staphylococcus aureus [1]; 4 µg/mL (≈ 10.3 µM) in the assay with Staphylococcus aureus [2]; not above 0.125 µg/mL against Bacillus pumilus; 4 µg/mL (≈ 10.3 µM) with Staphylococcus aureus [3]. In addition, the MIC in the assay with Staphylococcus aureus [4] was 2 µg/mL (≈ 5.15 µM); in the assay with Bacillus subtilis [5], 0.25 µg/mL (≈ 0.644 µM).

With `CC[C@H]1OC(=O)[C@H](C)[C@@H](O[C@H]2C[C@@](C)(OC)[C@@H](O)[C@H](C)O2)[C@H](C)[C@@H](O[C@@H]2O[C@H](C)C[C@H](N(C)C)[C@H]2O)[C@](C)(O)C[C@@H](C)C(=O)[C@H](C)[C@@H](O)[C@]1(C)O` [ERYTHROMYCIN], the MIC is 32 µg/mL (≈ 43.6 µM) with Pseudomonas aeruginosa; 16 µg/mL (≈ 21.8 µM) in the assay on Escherichia coli; more than 64 µg/mL with Staphylococcus aureus [1]; not above 0.125 µg/mL against Bacillus pumilus; not above 0.125 µg/mL in the assay on Staphylococcus aureus [3]; more than 64 µg/mL in the assay on Staphylococcus aureus [4]. In addition, in the assay on Bacillus subtilis [5], the minimum inhibitory concentration (MIC) is not above 0.125 µg/mL.

`CCOc1ccccc1C1CC(COc2ccc(F)c(C(N)=O)c2F)=NO1` (configuration not stated): the MIC in the assay with Pseudomonas aeruginosa, with Escherichia coli, against Staphylococcus aureus [2], with Bacillus pumilus, in the assay with Staphylococcus aureus [3] and in the assay with Staphylococcus aureus [4] was more than 64 µg/mL each time. In addition, the MIC in the assay with Bacillus subtilis [5] was more than 64 µg/mL.

In the case of `CCCCc1ccc(C2=NO[C@H](COc3ccc(F)c(C(N)=O)c3F)C2)cc1`, the “FtsZ polymerization increase (active/inactive call)” value with Bacillus subtilis [6] is “Active”. Moreover, the MIC is more than 64 µg/mL against Pseudomonas aeruginosa; more than 64 µg/mL against Escherichia coli; not above 0.125 µg/mL with Staphylococcus aureus [1]; 0.25 µg/mL (≈ 0.644 µM) against Staphylococcus aureus [2]; not above 0.125 µg/mL with Bacillus pumilus; 0.25 µg/mL (≈ 0.644 µM) against Staphylococcus aureus [3]. Also, the MIC against Staphylococcus aureus [4] and against Bacillus subtilis [5] was not above 0.125 µg/mL throughout.

`NC(=O)c1c(F)ccc(OCc2nc3cc(Cl)cnc3s2)c1F`: the MIC is more than 64 µg/mL with Pseudomonas aeruginosa; more than 64 µg/mL against Escherichia coli; 1 µg/mL (≈ 2.81 µM) with Staphylococcus aureus [1]; 1 µg/mL (≈ 2.81 µM) in the assay with Staphylococcus aureus [2]; 0.5 µg/mL (≈ 1.41 µM) with Bacillus pumilus; 1 µg/mL (≈ 2.81 µM) against Staphylococcus aureus [3]. Further, the MIC against Staphylococcus aureus [4] came to 1 µg/mL (≈ 2.81 µM); against Bacillus subtilis [5], 0.5 µg/mL (≈ 1.41 µM).

`CC(C)c1ccc(C2CC(COc3ccc(F)c(C(N)=O)c3F)=NO2)cc1` (configuration not stated): the MIC against Pseudomonas aeruginosa was more than 64 µg/mL; in the assay with Escherichia coli, more than 64 µg/mL; in the assay on Staphylococcus aureus [2] it was more than 64 µg/mL; against Bacillus pumilus, 8 µg/mL (≈ 21.4 µM); against Staphylococcus aureus [3] it was 64 µg/mL (≈ 171 µM); against Staphylococcus aureus [4], 64 µg/mL (≈ 171 µM). In the assay on Bacillus subtilis [5], this compound showed an MIC of 4 µg/mL (≈ 10.7 µM).

`COc1cccc(C2=NOC(COc3ccc(F)c(C(N)=O)c3F)C2)c1` (configuration not stated): the MIC against Pseudomonas aeruginosa was more than 64 µg/mL; in the assay on Escherichia coli it was more than 64 µg/mL; against Staphylococcus aureus [2] it was more than 64 µg/mL; against Bacillus pumilus it was 32 µg/mL (≈ 88.3 µM); in the assay with Staphylococcus aureus [3] it was more than 64 µg/mL; in the assay on Staphylococcus aureus [4] it was more than 64 µg/mL. In the assay with Bacillus subtilis [5], the MIC amounted to 8 µg/mL (≈ 22.1 µM).

In the case of `N#Cc1ccc(C2=NOC(COc3ccc(F)c(C(N)=O)c3F)C2)cc1` (configuration not stated), the MIC against Pseudomonas aeruginosa, against Escherichia coli, against Staphylococcus aureus [2], against Bacillus pumilus, against Staphylococcus aureus [3] and in the assay on Staphylococcus aureus [4] was more than 64 µg/mL in each case. The MIC in the assay with Bacillus subtilis [5] was found to be 32 µg/mL (≈ 89.6 µM).

`CCc1ccc(C2=NOC(COc3ccc(F)c(C(N)=O)c3F)C2)cc1` (configuration not stated): the MIC is more than 64 µg/mL against Pseudomonas aeruginosa; more than 64 µg/mL against Escherichia coli; 16 µg/mL (≈ 44.4 µM) against Staphylococcus aureus [2]; 2 µg/mL (≈ 5.55 µM) against Bacillus pumilus; 8 µg/mL (≈ 22.2 µM) against Staphylococcus aureus [3]; 8 µg/mL (≈ 22.2 µM) in the assay with Staphylococcus aureus [4]. In the assay on Bacillus subtilis [5], this compound had an MIC of 0.5 µg/mL (≈ 1.39 µM).

With `CCCCCc1ccc(C2=NOC(COc3ccc(F)c(C(N)=O)c3F)C2)cc1` (configuration not stated), the MIC in the assay with Pseudomonas aeruginosa is more than 64 µg/mL; against Escherichia coli, more than 64 µg/mL; in the assay with Staphylococcus aureus [2] it was more than 64 µg/mL; in the assay with Bacillus pumilus it was not above 0.125 µg/mL; against Staphylococcus aureus [3] it was more than 64 µg/mL; in the assay on Staphylococcus aureus [4], more than 64 µg/mL. In addition, inhibition of growth against Bacillus subtilis [5] (MIC) required 0.5 µg/mL (≈ 1.24 µM).

For `CCOc1ccc(C2CC(COc3ccc(F)c(C(N)=O)c3F)=NO2)cc1` (configuration not stated), the MIC was more than 64 µg/mL against Pseudomonas aeruginosa; more than 64 µg/mL with Escherichia coli; more than 64 µg/mL against Staphylococcus aureus [2]; 64 µg/mL (≈ 170 µM) against Bacillus pumilus; more than 64 µg/mL in the assay with Staphylococcus aureus [3]; 64 µg/mL (≈ 170 µM) with Staphylococcus aureus [4]. Also, in the assay on Bacillus subtilis [5], the MIC was 16 µg/mL (≈ 42.5 µM).

For `NC(=O)c1c(F)ccc(OCC2CC(c3ccc(C4CCCCC4)cc3)=NO2)c1F` (configuration not stated), the MIC with Pseudomonas aeruginosa, with Escherichia coli, against Staphylococcus aureus [2], with Bacillus pumilus, in the assay on Staphylococcus aureus [3] and with Staphylococcus aureus [4] was more than 64 µg/mL in each case. Further, in the assay on Bacillus subtilis [5], the MIC was more than 64 µg/mL.

As to `CCCOc1cccc(C2=NOC(COc3ccc(F)c(C(N)=O)c3F)C2)c1` (configuration not stated), the MIC against Pseudomonas aeruginosa was more than 64 µg/mL; against Escherichia coli, more than 64 µg/mL; with Staphylococcus aureus [2], 32 µg/mL (≈ 82 µM); against Bacillus pumilus, 2 µg/mL (≈ 5.12 µM); with Staphylococcus aureus [3] it was 16 µg/mL (≈ 41 µM); against Staphylococcus aureus [4], 16 µg/mL (≈ 41 µM). This compound showed an MIC with Bacillus subtilis [5] of 4 µg/mL (≈ 10.2 µM).

Regarding `CC(C)c1ccc(C2=NOC(COc3ccc(F)c(C(N)=O)c3F)C2)cc1` (configuration not stated), the MIC against Pseudomonas aeruginosa was more than 64 µg/mL; against Escherichia coli, more than 64 µg/mL; against Staphylococcus aureus [2], 16 µg/mL (≈ 42.7 µM); with Bacillus pumilus it was not above 0.125 µg/mL; against Staphylococcus aureus [3], 4 µg/mL (≈ 10.7 µM); in the assay on Staphylococcus aureus [4], 4 µg/mL (≈ 10.7 µM). This compound yielded an MIC against Bacillus subtilis [5] not above 0.125 µg/mL.

Regarding `COc1ccc(C2=NOC(COc3ccc(F)c(C(N)=O)c3F)C2)cc1` (configuration not stated), the MIC with Pseudomonas aeruginosa was more than 64 µg/mL; in the assay on Escherichia coli, more than 64 µg/mL; against Staphylococcus aureus [2], more than 64 µg/mL; in the assay on Bacillus pumilus it was 32 µg/mL (≈ 88.3 µM); in the assay with Staphylococcus aureus [3] it was more than 64 µg/mL; against Staphylococcus aureus [4] it was more than 64 µg/mL. In the assay with Bacillus subtilis [5], this compound returned an MIC of 8 µg/mL (≈ 22.1 µM).

Regarding `NC(=O)c1c(F)ccc(OCC2CC(c3ccc4c(c3)OCO4)=NO2)c1F` (configuration not stated), the MIC in the assay with Pseudomonas aeruginosa was more than 64 µg/mL; against Escherichia coli, more than 64 µg/mL; against Staphylococcus aureus [2] it was 64 µg/mL (≈ 170 µM); against Bacillus pumilus, 16 µg/mL (≈ 42.5 µM); in the assay on Staphylococcus aureus [3] it was 64 µg/mL (≈ 170 µM); in the assay with Staphylococcus aureus [4], 64 µg/mL (≈ 170 µM). Further, in the assay on Bacillus subtilis [5], the MIC was determined as 16 µg/mL (≈ 42.5 µM).

As for `NC(=O)c1c(F)ccc(OCC2CC(c3ccccc3)=NO2)c1F` (configuration not stated), the MIC was more than 64 µg/mL against Pseudomonas aeruginosa; more than 64 µg/mL in the assay on Escherichia coli; more than 64 µg/mL in the assay on Staphylococcus aureus [2]; 64 µg/mL (≈ 193 µM) against Bacillus pumilus; more than 64 µg/mL in the assay with Staphylococcus aureus [3]; more than 64 µg/mL with Staphylococcus aureus [4]. Also, in the assay on Bacillus subtilis [5], the lowest concentration to inhibit growth (MIC) was 16 µg/mL (≈ 48.1 µM).
